The values below come from paper PMC10247892 (Biomedicine & Pharmacotherapy, 2023).

One series has as its system MRC-5 cells. Put plainly: Cytotoxicity assay. Format: cell-based. Particulars: read-out: CC50 ± SD, MTT, 24 h.
Series [1] has as its system Vero E6 cells. Conditions: uninfected Vero E6 cells, 3 days.
The test system of the next series is HCoV-229E. In words: Antiviral activity against HCoV-229E in MRC-5 cells. The format is cell-based, human coronavirus 229E. Conditions: for IC50: read-out: IC50 ± SD. The procedure, abridged:
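MRC-5 cells were seeded at 20,000/well in duplicate per drug and condition and grown to 80 % confluency. Virus was adsorbed at MOI 0.1 PFU/cell in FBS-free DMEM for 1 h at 37 °C, then removed. Serial dilutions of test compound in 1 % FBS DMEM were added for 24 h, at doses below MTT-determined cytotoxicity. Cells were fixed with PFA, saponin-permeabilised and stained with anti-N antibody, Alexa 488 secondary and DAPI, then imaged by widefield fluorescence. Infection was normalised to the untreated infected control (100 %). IC50 came from a nonlinear dose-effect fit. Three replicate experiments.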

The next series can be described thus: Cytotoxicity assay. Conditions: human, MRC-5 cells. Format: cell-based.
Series [2] relates to SARS-CoV-2 Spike pseudovirus. The format is cell-based.
Series [3] relates to SARS-CoV-2. In words: TEM of Vero E6 cells infected with SARS-CoV-2. The format is cell-based. Particulars: infected Vero E6, highest concentration (HβCD 20 mM), 48 hpi. The gist of the method: (§1)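 Mock- or virus-infected Vero E6 monolayers were kept without or with two concentrations of test compound (0.16 mM or 20 mM for the cyclodextrin shown). At 48 h they were fixed with 4 % PFA plus 1 % glutaraldehyde in PBS for 2 h at RT. Samples were pelleted, post-fixed on ice in osmium tetroxide/potassium ferrocyanide, acetone-dehydrated and epoxy-embedded. At least 100 cells per condition were examined by TEM.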

The test system of series [4] is SARS-CoV-2. Format: cell-based. Particulars: Vero E6 cells.
Series [5] concerns Vero E6 cells. Put plainly: TEM of mock-infected Vero E6 cells. Format: cell-based. Conditions: 48 h. The gist of the method: as §1
Series [6] relates to SARS-CoV-2 NanoLuc replicative competent reporter virus. The arrangement: species or system golden Syrian hamsters. Particulars: hamster, in vivo.
Series [7] has as its target SARS-CoV-2 3CL main protease (MBP-tagged) (Severe acute respiratory syndrome coronavirus 2, UniProt P0DTD1). The format is biochemical. Particulars: increasing concentrations.
The next series concerns Calu-3 cells. In words: Lipidomic analysis of Calu-3 cells after MβCD treatment. Format: cell-based. Particulars: increasing concentrations, 2 h. The gist of the method: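 Calu-3 cells were seeded at 3 million/well and treated with 0, 0.6 or 2.5 mM test compound for 2 h at 37 °C and 5 % CO2. Plasma membrane lipid composition was then measured by lipidomics.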
The mark [8] stands for this setting: Human coronavirus 229E, MRC5, 24 h.
[9] abbreviates: HCoV229E, MRC-5 cells, MOI 0.1, 24 h.
Where [10] appears, read: Vero E6, lower or only dose (HβCD 0.16 mM, phytol 50 µM).

For orientation: CC50 means the concentration giving 50% cytotoxicity. Usually IC50 stands for the concentration that gives 50% inhibition.

Entries after “also recorded” stand apart in the source; their conditions may differ. Like-named read-outs stand apart in the source and are kept apart here.

Consider `N[C@@H](Cc1ccccc1)C(=O)O` [L-Phenilalanine], for which, in the series with MRC-5 cells, the CC50 was less than 10000 µM.

Regarding `CC1=CCC(=C(C)C)CC1` [Terpinolene], the First cytotoxic conc. in the series with Vero E6 cells [1] is given as 10000 µM. For the same molecule, the IC50 in the series on HCoV-229E (setting [8]) came to 8000 ± 2200 µM. Further, in the series “Cytotoxicity assay”, the CC50 at 24 h was 69000 µM.

With `NCC(CC(=O)O)c1ccc(Cl)cc1` (centres unmarked) [Baclogen], the “Inhibition of HCoV-229E infection (in words)” value in the series on HCoV-229E (MRC-5 cells) is “did not have an inhibitory effect”. For the same molecule, the CC50 in the series on MRC-5 cells is more than 1000 µM.

For the molecule `COC[C@H]1OC(=O)c2coc3c2[C@@]1(C)C1=C(C3=O)[C@@H]2CCC(=O)[C@@]2(C)C[C@H]1OC(C)=O` [Wortmannin], the First cytotoxic conc. in the series on Vero E6 cells [1] came to 25 µM. Also, the IC50 with HCoV-229E (setting [8]) was 21.6 ± 15.6 µM. This molecule gave a cytotoxic concentration (CC50) at 24 h in the series “Cytotoxicity assay” of more than 50 µM.

For the molecule `CCC(CC)COC(=O)[C@H](C)N[P@](=O)(OC[C@H]1O[C@@](C#N)(c2ccc3c(N)ncnn23)[C@H](O)[C@@H]1O)Oc1ccccc1` [Remdesivir], the First cytotoxic conc. with Vero E6 cells [1] is 100 µM.

As for `OC[C@H]1O[C@@H]2O[C@H]3[C@H](O)[C@@H](O)[C@@H](O[C@H]4[C@H](O)[C@@H](O)[C@@H](O[C@H]5[C@H](O)[C@@H](O)[C@@H](O[C@H]6[C@H](O)[C@@H](O)[C@@H](O[C@H]7[C@H](O)[C@@H](O)[C@@H](O[C@H]8[C@H](O)[C@@H](O)[C@@H](O[C@H]1[C@H](O)[C@H]2O)O[C@@H]8CO)O[C@@H]7CO)O[C@@H]6CO)O[C@@H]5CO)O[C@@H]4CO)O[C@@H]3CO` [β-CD, ß-Cyclodextrin], the “Inhibition of SARS-CoV-2 pseudovirus entry (in words)” value in series [2] was “most potent”.

Phytol had a First cytotoxic conc. in the series with Vero E6 cells [1] of 100 to 200 µM. Further, the IC50 with HCoV-229E (setting [9]) worked out at 18.6 ± 6.9 µM. Further, the CC50 in the series on MRC-5 cells is 56.2 µM. The “Effect on infected cells by TEM (in words)” value with SARS-CoV-2 [3] is “clear signs of cytopathic effect”. Further, the “Antiviral activity against SARS-CoV-2 (in words)” value in the series with SARS-CoV-2 [4] is reported as “had antiviral activity”. Further, in the series with Vero E6 cells [5] (setting [10]), the “Alterations in mock-infected cells by TEM (in words)” value is recorded as “did not cause significant alterations”.

In the series with Vero E6 cells [1], `CC(=O)Nc1nc(C)c(-c2ccc(Cl)c(S(=O)(=O)NCCO)c2)s1` [PIK93] had a First cytotoxic conc. of 20 µM. Moreover, the half-inhibitory concentration (IC50) with HCoV-229E (setting [9]) came out at 4.2 ± 1.4 µM. Further, the CC50 in the series with MRC-5 cells is more than 50 µM.

In turn, `CC(O)COC[C@H]1O[C@@H]2O[C@H]3[C@H](O)[C@@H](O)[C@@H](O[C@H]4[C@H](O)[C@@H](O)[C@@H](O[C@H]5[C@H](O)[C@@H](O)[C@@H](O[C@H]6[C@H](O)[C@@H](O)[C@@H](O[C@H]7[C@H](O)[C@@H](O)[C@@H](O[C@H]8[C@H](O)[C@@H](O)[C@@H](O[C@H]1[C@H](O)[C@H]2O)O[C@@H]8COCC(C)O)O[C@@H]7COCC(C)O)O[C@@H]6COCC(C)O)O[C@@H]5COCC(C)O)O[C@@H]4COCC(C)O)O[C@@H]3COCC(C)O` (stereo partly drawn) [HβCD, hydroxypropyl-β-cyclodextrin] returned a First cytotoxic conc. in the series with Vero E6 cells [1] of 20000 µM. The “Inhibition of SARS-CoV-2 pseudovirus entry (in words)” value in [2] is “inhibited the entry of pseudovirus”; in series [2] (listed as HP-β), “most potent”. Also, the IC50 with HCoV-229E (setting [8]) worked out at 4300 ± 4000 µM. Half-maximal cytotoxicity in the series “Cytotoxicity assay” (CC50 at 24 h) was put at 43600 µM. Also, in the series on SARS-CoV-2 [3], the “Effect on infected cells by TEM (in words)” value is on record as “all viral structures were reduced”. In addition, the “Antiviral activity against SARS-CoV-2 (in words)” value with SARS-CoV-2 [4] is “had antiviral activity”. Further, the “Alterations in mock-infected cells by TEM (in words)” value in the series on Vero E6 cells [5] (Vero E6, higher dose (HβCD 20 mM)) was “increased number of vacuoles”; with Vero E6 cells [5] (setting [10]) it was “did not produce appreciable changes”.

As to `C=C1CC[C@H]2C(=C)CC[C@H]3C(=C)C(=O)O[C@@H]3[C@@H]12` [Dehydrocostus lactone], the First cytotoxic conc. in the series with Vero E6 cells [1] was found to be 100 µM. Further, the IC50 with HCoV-229E (setting [8]) turned out to be 4.2 ± 1.8 µM. In the series “Cytotoxicity assay”, this molecule showed a CC50 at 24 h of 39.1 µM.

`CC(C)C[C@H](NC(=O)[C@H](Cc1ccccc1)NC(=O)c1cnccn1)B(O)O` [Bortezomib (PS-341), Bortezomib] had a First cytotoxic conc. in the series with Vero E6 cells [1] of 0.8 µM. In the series on HCoV-229E (setting [8]), the IC50 came to 0.0006 ± 0.0003 µM. Besides, the CC50 at 24 h in “Cytotoxicity assay” is more than 0.1 µM.

As to Methyl-β-cyclodextrin [MβCD], the “Nanoluciferase signal in nasal turbinates and lungs (in words)” value in series [6] is “no nanoluciferase signal was detected; also recorded: no sign of infection was detected”. Also, the “Inhibition of M^pro activity (in words)” value in [7] is on record as “did not show activity”. Also, the “Effect on phosphatidylcholine (in words)” value in the series on Calu-3 cells is “did not affect phosphatidylcholine”.

Gingenoside RB1: the First cytotoxic conc. with Vero E6 cells [1] is 50 µM. Moreover, the IC50 with HCoV-229E (setting [9]) came to 48.3 ± 2.1 µM. Moreover, the CC50 with MRC-5 cells was more than 1000 µM.

For `CCCCCCCCCCC(C)(C)C(=O)Nc1c(OC)cc(OC)cc1OC` [CI976], the First cytotoxic conc. in the series on Vero E6 cells [1] is 100 µM. Besides, the CC50 in the series with MRC-5 cells amounted to 50.7 µM.

`CC1=C(C(=O)OC2CCCCC2)C(c2ccc([N+](=O)[O-])cc2)C2=C(CC(C)(C)CC2=O)N1` (centres unmarked) [FLI 06] had a First cytotoxic conc. with Vero E6 cells [1] of 4 to 6.25 µM. Moreover, the IC50 in the series on HCoV-229E (setting [9]) was determined as 0.4 ± 0.3 µM. In addition, the CC50 in the series with MRC-5 cells is more than 50 µM.

For the molecule `Nc1ccc(C(=O)NCC(=O)O)cc1` [Aminohipurric], the CC50 with MRC-5 cells was less than 10000 µM.

For the molecule `C=C(C)[C@H]1CC=C(C)CC1` [R-(+)-Limonene], the CC50 in the series with MRC-5 cells was determined as 1910 µM.

In the series with Vero E6 cells [1], `CC(C)[C@@H]1NC(=O)[C@H](C)OC(=O)[C@@H](C(C)C)NC(=O)[C@@H](C(C)C)OC(=O)[C@H](C(C)C)NC(=O)[C@H](C)OC(=O)[C@@H](C(C)C)NC(=O)[C@@H](C(C)C)OC(=O)[C@H](C(C)C)NC(=O)[C@H](C)OC(=O)[C@@H](C(C)C)NC(=O)[C@@H](C(C)C)OC1=O` [Valinomycin] showed a First cytotoxic conc. of 0.32 µM. In addition, the IC50 in the series with HCoV-229E (setting [8]) worked out at 2.5 ± 0.2 µM. This molecule also showed a CC50 at 24 h in the series “Cytotoxicity assay” of 12.5 µM.

Molecule `C[C@H]1O[C@@H](O[C@H]2[C@@H](O)C[C@H](O[C@H]3[C@@H](O)C[C@H](O[C@H]4CC[C@@]5(C)[C@H](CC[C@@H]6[C@@H]5CC[C@]5(C)[C@@H](C7=CC(=O)OC7)CC[C@]65O)C4)O[C@@H]3C)O[C@@H]2C)C[C@H](O)[C@@H]1O` [Digitoxin] came in with a First cytotoxic conc. with Vero E6 cells [1] of 1.56 µM. The same molecule had a CC50 at 24 h in the series “Cytotoxicity assay” of 0.0069 µM.

Consider `COc1cc(-n2c(=S)[nH]c3ccccc3c2=O)c(Cl)cc1Cl` [Mdivi-1], for which the First cytotoxic conc. in the series on Vero E6 cells [1] is listed as 20 µM. For the same molecule, the IC50 in the series with HCoV-229E (setting [9]) is 11.7 ± 0.7 µM. Further, the CC50 in the series with MRC-5 cells was 95.4 µM.
